Measured values published in ChEMBL document CHEMBL1671710, “Different classes of antibiotics differentially influence shiga toxin production” (2010).
≈ marks a conversion by molar mass, not a printed value. Calls of active or inactive are those of the source. No cut-off for these calls is given here.

Legend:
Escherichia coli [1] = assay: Antimicrobial activity against Escherichia coli O157:H7 PT-32 in logarithmic phase encoding Stx-1 and Stx-2 gene by broth macrodilution assay
Escherichia coli [2] = assay: Antimicrobial activity against Escherichia coli C600::933W in logarithmic phase encoding Stx-2 gene by broth macrodilution assay; type: functional
Escherichia coli [3] = assay: Antimicrobial activity against Escherichia coli O157:H7 PT-40 in stationary phase encoding Stx-2 gene by broth macrodilution assay
Escherichia coli [4] = assay: Antimicrobial activity against Escherichia coli C600::H19B in logarithmic phase encoding Stx-1 gene by broth macrodilution assay
Escherichia coli [5] = assay: Antimicrobial activity against Escherichia coli C600::H19B in stationary phase encoding Stx-1 gene by broth macrodilution assay
Escherichia coli [6] = assay: Antimicrobial activity against Escherichia coli O157:H7 185 encoding stx gene by broth microdilution method; type: functional, organism-based
Escherichia coli [7] = assay: Antimicrobial activity against Escherichia coli O157:H7 PT-40 in logarithmic phase encoding Stx-2 gene by broth macrodilution assay; type: functional
Escherichia coli [8] = assay: microbe, parasite or virus in culture; conditions: C600::933W
Escherichia coli [9] = assay: Antimicrobial activity against Escherichia coli O157:H7 PT-32 in stationary phase encoding Stx-1 and Stx-2 gene by broth macrodilution assay; type: functional
Outline: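 Overnight MH-broth cultures (stationary phase) were diluted 1:1,000, then 1:200. 1 ml was mixed with 1.0 ml of antibiotic in MH broth, with trimethoprim:sulfamethoxazole at 1:5, and held overnight at 37°C with rotary aeration. MIC judged visually, corresponding to ∼10^7 CFU/ml.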

Work on `C[C@H]1c2cccc(O)c2C(=O)C2=C(O)[C@]3(O)C(=O)C(C(N)=O)=C(O)[C@@H](N(C)C)[C@@H]3[C@@H](O)[C@@H]21.O` [DOXYCYCLINE] yielded an MIC (Escherichia coli [1]) of 1 µg/mL, an MIC (Escherichia coli [2]) of 0.5 µg/mL and an MIC (Escherichia coli [3]) of 1 µg/mL. The MIC (Escherichia coli [4]) was 0.25 µg/mL, the MIC (Escherichia coli [5]) was 0.5 µg/mL and the Activity (Escherichia coli [6]) was “Active”. The MIC (Escherichia coli [7]) was 1 µg/mL, the MIC (Escherichia coli [8]) was 1 µg/mL and the MIC (Escherichia coli [9]) was 0.5 µg/mL.
With `CC[C@H]1OC(=O)[C@H](C)[C@@H](O[C@H]2C[C@@](C)(OC)[C@@H](O)[C@H](C)O2)[C@H](C)[C@@H](O[C@@H]2O[C@H](C)C[C@H](N(C)C)[C@H]2O)[C@](C)(O)C[C@@H](C)CN(C)[C@H](C)[C@@H](O)[C@]1(C)O` [AZITHROMYCIN] the MIC (Escherichia coli [1]) was 2.6 µg/mL (≈ 3.47 µM), the MIC (Escherichia coli [2]) was 2 µg/mL (≈ 2.67 µM) and the MIC (Escherichia coli [3]) was 2.6 µg/mL (≈ 3.47 µM). For the same molecule, the MIC (Escherichia coli [4]) was 2 µg/mL (≈ 2.67 µM), the MIC (Escherichia coli [5]) was 2 µg/mL (≈ 2.67 µM) and the MIC (Escherichia coli [7]) was 4 µg/mL (≈ 5.34 µM). For the same molecule, the MIC (Escherichia coli [8]) was 2 µg/mL (≈ 2.67 µM) and the MIC (Escherichia coli [9]) was 2.6 µg/mL (≈ 3.47 µM).
For `C[C@@H]1O[C@@H]1P(=O)(O)O` [FOSFOMYCIN], the MIC (Escherichia coli [1]) was 16 µg/mL (≈ 116 µM), the MIC (Escherichia coli [2]) was 2 µg/mL (≈ 14.5 µM) and the MIC (Escherichia coli [3]) was 16 µg/mL (≈ 116 µM). The MIC (Escherichia coli [4]) was 2 µg/mL (≈ 14.5 µM), the MIC (Escherichia coli [5]) was 0.5 µg/mL (≈ 3.62 µM) and the MIC (Escherichia coli [7]) was 16 µg/mL (≈ 116 µM). It also gave an MIC (Escherichia coli [8]) of 2 µg/mL (≈ 14.5 µM) and an MIC (Escherichia coli [9]) of 16 µg/mL (≈ 116 µM).
In the case of `CC1(C)S[C@@H]2[C@H](NC(=O)[C@H](N)c3ccccc3)C(=O)N2[C@H]1C(=O)O` [AMPICILLIN], the MIC (Escherichia coli [3]) is reported as 8 µg/mL (≈ 22.9 µM), the MIC (Escherichia coli [4]) is reported as 4 µg/mL (≈ 11.4 µM) and the MIC (Escherichia coli [5]) is reported as 8 µg/mL (≈ 22.9 µM). The Activity (Escherichia coli [6]) was “Active”, the MIC (Escherichia coli [8]) was 8 µg/mL (≈ 22.9 µM) and the MIC (Escherichia coli [9]) was 4 µg/mL (≈ 11.4 µM).
Molecule GENTAMICIN has an MIC (Escherichia coli [2]) of 0.25 µg/mL, an MIC (Escherichia coli [7]) of 0.25 µg/mL and an MIC (Escherichia coli [9]) of 0.25 µg/mL.
`CO[C@H]1/C=C/O[C@@]2(C)Oc3c(C)c(O)c4c(O)c(c(/C=N/N5CCN(C)CC5)c(O)c4c3C2=O)NC(=O)/C(C)=C\C=C\[C@H](C)[C@H](O)[C@@H](C)[C@@H](O)[C@@H](C)[C@H](OC(C)=O)[C@@H]1C` [RIFAMPIN] showed an MIC (Escherichia coli [1]) of 4 µg/mL (≈ 4.86 µM), an MIC (Escherichia coli [2]) of 8 µg/mL (≈ 9.72 µM) and an MIC (Escherichia coli [3]) of 16 µg/mL (≈ 19.4 µM). For the same molecule, the MIC (Escherichia coli [4]) was 4 µg/mL (≈ 4.86 µM), the MIC (Escherichia coli [5]) was 16 µg/mL (≈ 19.4 µM) and the MIC (Escherichia coli [7]) was 4 µg/mL (≈ 4.86 µM). It also gave an MIC (Escherichia coli [8]) of 8 µg/mL (≈ 9.72 µM) and an MIC (Escherichia coli [9]) of 2 µg/mL (≈ 2.43 µM).
For `Cc1cc(NS(=O)(=O)c2ccc(N)cc2)no1` [SULFAMETHOXAZOLE], the MIC (Escherichia coli [1]) was 0.13 µg/mL (≈ 0.513 µM), the MIC (Escherichia coli [2]) was 0.01 µg/mL (≈ 0.0395 µM) and the MIC (Escherichia coli [3]) was 0.13 µg/mL (≈ 0.513 µM). The MIC (Escherichia coli [4]) was 0.004 µg/mL (≈ 0.0158 µM), the MIC (Escherichia coli [5]) was 0.03 µg/mL (≈ 0.118 µM) and the MIC (Escherichia coli [7]) was 0.13 µg/mL (≈ 0.513 µM). The MIC (Escherichia coli [8]) was 0.03 µg/mL (≈ 0.118 µM) and the MIC (Escherichia coli [9]) was 0.13 µg/mL (≈ 0.513 µM).
Molecule `CO/N=C(\C(=O)N[C@@H]1C(=O)N2C(C(=O)O)=C(CSc3nc(=O)c(O)nn3C)CS[C@H]12)c1csc(N)n1` [CEFTRIAXONE] has an MIC (Escherichia coli [1]) of 0.03 µg/mL (≈ 0.0541 µM), an MIC (Escherichia coli [2]) of 0.03 µg/mL (≈ 0.0541 µM) and an MIC (Escherichia coli [3]) of 0.06 µg/mL (≈ 0.108 µM). For the same molecule, the MIC (Escherichia coli [4]) was 0.03 µg/mL (≈ 0.0541 µM), the MIC (Escherichia coli [5]) was 0.06 µg/mL (≈ 0.108 µM) and the MIC (Escherichia coli [7]) was 0.06 µg/mL (≈ 0.108 µM). It also gave an MIC (Escherichia coli [8]) of 0.03 µg/mL (≈ 0.0541 µM) and an MIC (Escherichia coli [9]) of 0.03 µg/mL (≈ 0.0541 µM).
